# Assay results taken from ChEMBL document CHEMBL4346669, “Novel nannocystin A analogues as anticancer therapeutics: Synthesis, biological evaluations and structure-activity relationship studies” (Eur J Med Chem, 2019).
# Activity calls are given as the source filed them. The calls are words filed in the database; no cut-off is given here.
# How the values were obtained:
# [1] = test system: A549; assay: Cell cycle arrest in human A549 cells assessed as accumulation at G2 phase after 24 hrs by propidium iodide/RNase A staining-based flow cytometric analysis; type: functional
# [2] = test system: A549; assay: Induction of apoptosis in human A549 cells assessed as necrotic cells at 90 nM after 12 hrs by Annexin-V FITC/propidium iodide staining based flow cytometric analysis (reference value: 1.28%); type: functional
# [3] = test system: A549; assay: Inhibition of colony formation in human A549 cells at 10 to 20 nM incubated for 3 days followed by further incubation in drug-free medium and measured after 15 days by crystal violet staining-based inverted microscopic analysis; type: functional, cell-based
# In short: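 500 A549 cells/well incubated 24 h, then treated with 5, 10 or 20 nM for 3 days, followed by drug-free medium changed every 3 days. At day 15 after plating, colonies fixed in 95% ethanol 15 min, stained with 0.1% crystal violet, counted (colony = over 100 cells); mean ± SD of three independent experiments.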
# [4] = test system: A549; assay: Induction of apoptosis in human A549 cells assessed as late apoptotic cells at 90 nM after 12 hrs by Annexin-V FITC/propidium iodide staining based flow cytometric analysis (reference value: 1.22%); type: functional
# [5] = test system: A549; assay: Induction of apoptosis in human A549 cells assessed as viable cells at 60 nM after 6 hrs by Annexin-V FITC/propidium iodide staining based flow cytometric analysis; type: functional; details: A549, 6 h, read-out: Activity
# In short: (§1)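 Time-course: A549 (2×10^5 cells/well, grown overnight) exposed to 60 nM for 6, 12 or 24 h; untreated control. Cells trypsinized, washed in cold PBS, stained 15 min with Annexin V-FITC in binding buffer, then PI, and read by flow cytometry; duplicate experiments.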
# [6] = test system: A549; assay: Induction of apoptosis in human A549 cells assessed as increase in Bax protein expression by Western blot analysis; type: functional, cell-based
# In short: (§2)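 A549 treated 30, 60 and 90 nM for 24 h; lysates normalized by BCA, 30 μg protein denatured in SDS buffer at 100 °C 8 min, SDS-PAGE, PVDF transfer, blocked in 5% milk/TBS-0.05% Tween 2 h, primary antibodies overnight at 4 °C, HRP anti-rabbit IgG 2 h, ECL detection; β-actin loading control.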
# [7] = test system: A549; assay: Cell cycle arrest in human A549 cells assessed as accumulation at G1 phase at 30 nM after 24 hrs by propidium iodide/RNase A staining-based flow cytometric analysis (reference value: 57.41%); type: functional
# [8] = test system: A549; assay: Induction of apoptosis in human A549 cells assessed as increase in caspase3 expression by Western blot analysis; type: functional, cell-based; in short: as §2
# [9] = test system: A549; assay: Induction of apoptosis in human A549 cells assessed as viable cells at 60 nM after 24 hrs by Annexin-V FITC/propidium iodide staining based flow cytometric analysis; type: functional; details: A549, 24 h, read-out: Activity; in short: as §1
# [10] = test system: A549; assay: Induction of apoptosis in human A549 cells after 12 hrs by Annexin-V FITC/propidium iodide staining based flow cytometric analysis; type: functional, cell-based
# [11] = test system: A549; assay: Induction of apoptosis in human A549 cells assessed as early apoptotic cells at 60 nM after 24 hrs by Annexin-V FITC/propidium iodide staining based flow cytometric analysis; type: functional; in short: as §1
# [12] = test system: SH-SY5Y; assay: Antiproliferative activity against human SH-SY5Y cells assessed as reduction in cell viability measured after 72 hrs by MTT assay; type: functional, cell-based
# In short: (§3)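 Cells seeded at 5×10^3 per well and cultured overnight, then exposed for 72 h at 37 °C to six concentrations from 10 µM down to 0.0001 µM (from 10 mM DMSO stock diluted in medium; vehicle 1% DMSO in PBS). MTT at 0.5 mg/mL was added for 4 h, formazan dissolved in DMSO, and A570 read. IC50 given as mean ± SD of three independent experiments.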
# [13] = test system: A549; assay: Induction of apoptosis in human A549 cells assessed as increase in caspase9 expression by Western blot analysis; type: functional, cell-based; in short: as §2
# [14] = test system: A549; assay: Induction of apoptosis in human A549 cells assessed as necrotic cells at 30 nM after 12 hrs by Annexin-V FITC/propidium iodide staining based flow cytometric analysis (reference value: 1.28%); type: functional
# [15] = test system: A549; assay: Induction of apoptosis in human A549 cells assessed as early apoptotic cells at 60 nM after 12 hrs by Annexin-V FITC/propidium iodide staining based flow cytometric analysis (reference value: 0.32%); type: functional
# [16] = test system: A549; assay: Induction of apoptosis in human A549 cells assessed as nuclear fragmentation at 90 nM after 24 hrs by […] staining-based confocal laser scanning microscopic analysis; type: functional, cell-based
# In short: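 A549 exposed to 30, 60 and 90 nM for 24 h, stained with Hoechst 33342, imaged by confocal laser scanning microscopy; strongly blue-fluorescent nuclei scored as apoptotic.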
# [17] = test system: A549; assay: Induction of apoptosis in human A549 cells assessed as early apoptotic cells at 60 nM after 6 hrs by Annexin-V FITC/propidium iodide staining based flow cytometric analysis; type: functional; in short: as §1
# [18] = test system: A549; assay: Cell cycle arrest in human A549 cells assessed as accumulation at G2 phase at 60 nM after 24 hrs by propidium iodide/RNase A staining-based flow cytometric analysis (reference value: 30.02%); type: functional
# [19] = test system: A549; assay: Induction of apoptosis in human A549 cells assessed as late apoptotic cells at 30 nM after 12 hrs by Annexin-V FITC/propidium iodide staining based flow cytometric analysis (reference value: 1.22%); type: functional
# [20] = test system: A549; assay: Induction of apoptosis in human A549 cells assessed as viable cells at 60 nM after 12 hrs by Annexin-V FITC/propidium iodide staining based flow cytometric analysis (reference value: 97.18%); type: functional; details: A549, 12 h, read-out: Activity
# [21] = test system: A549; assay: Cell cycle arrest in human A549 cells assessed as accumulation at G2 phase at 30 nM after 24 hrs by propidium iodide/RNase A staining-based flow cytometric analysis (reference value: 30.02%); type: functional
# [22] = test system: A549; assay: Induction of apoptosis in human A549 cells assessed as reduction in Bcl-2 expression at 30 to 90 nM by Western blot analysis
# [23] = test system: A549; assay: Induction of apoptosis in human A549 cells assessed as viable cells at 90 nM after 12 hrs by Annexin-V FITC/propidium iodide staining based flow cytometric analysis (reference value: 97.18%); type: functional; details: A549, 12 h, read-out: Activity
# [24] = test system: MDA-MB-231; assay: Antiproliferative activity against human MDA-MB-231 cells assessed as reduction in cell viability measured after 72 hrs by MTT assay; type: functional, cell-based; details: MDA-MB-231, 72 h; in short: as §3
# [25] = test system: HCT-116; assay: Antiproliferative activity against human HCT116 cells assessed as reduction in cell viability measured after 72 hrs by MTT assay; type: functional, cell-based; details: Homo sapiens, HCT-116, 72 h; read-out: IC50
# In short: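 Cells seeded 5×10^3/well, cultured overnight, then exposed to 10, 1, 0.1, 0.01, 0.001 and 0.0001 µM (from 10 mM DMSO stocks diluted in medium; vehicle 1% DMSO PBS) for 72 h at 37 °C. Medium replaced with 0.5 mg/mL MTT for 4 h, formazan dissolved in DMSO, A570 read. IC50 as mean ± SD of three independent experiments.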
# [26] = test system: A549; assay: Cell cycle arrest in human A549 cells assessed as accumulation at S phase at 30 nM after 24 hrs by propidium iodide/RNase A staining-based flow cytometric analysis (reference value: 12.57%); type: functional
smiles,measurement,setting,value
COc1cc(C[C@H]2NC(=O)[C@H](C(C)C)N(C)C(=O)/C(C)=C/C[C@@H](OC)/C(C)=C/C=C/[C@@H](C)[C@@H](c3ccccc3)OC(=O)[C@H](C(C)C)NC2=O)ccc1O,Activity,[1],Dose-dependent effect
same,Activity,[2],12.85%
same,inhibition,[3],Active
same,Activity,[4],28.22%
same,viability at 0.06 µM,[5],92.3%
same,Activity,[6],Dose-dependent effect
same,Activity,[7],49.14%
same,Activity,[8],Dose-dependent effect
same,viability at 0.06 µM,[9],54.4%
same,Activity,[10],Dose-dependent effect
same,Activity,[11],3.48%
same,IC50,[12],9.6 nM
same,Activity,[13],Dose-dependent effect
same,Activity,[14],9.87%
same,Activity,[15],3.55%
same,Activity,[16],Active
same,Activity,[17],0.34%
same,Activity,[18],40.8%
same,Activity,[19],13.6%
same,viability at 0.06 µM,[20],66.2%
same,Activity,[21],37.66%
same,Activity,[22],Active
same,viability at 0.09 µM,[23],55.4%
same,IC50,[24],12.5 nM
same,IC50,[25],48.5 nM
same,Activity,[26],13.21%
